Data taken from ChEMBL document CHEMBL2157866, “Virtual screening and computational optimization for the discovery of covalent prolyl oligopeptidase inhibitors with activity in human cells” (J Med Chem, 2012).
Calls of active or inactive are those of the source. The calls are words filed in the database; no cut-off is given here.

What was measured:
[1] = target: Dipeptidyl peptidase 4 (Homo sapiens) (UniProt P27487); assay: Inhibition DPP4 in human LN229 cell extracts using Gly-Pro-AMC substrate at 100 uM incubated for 30 mins by fluorimetric assay
Sequence of Dipeptidyl peptidase 4 (Homo sapiens) (P27487 whole entry, looked up): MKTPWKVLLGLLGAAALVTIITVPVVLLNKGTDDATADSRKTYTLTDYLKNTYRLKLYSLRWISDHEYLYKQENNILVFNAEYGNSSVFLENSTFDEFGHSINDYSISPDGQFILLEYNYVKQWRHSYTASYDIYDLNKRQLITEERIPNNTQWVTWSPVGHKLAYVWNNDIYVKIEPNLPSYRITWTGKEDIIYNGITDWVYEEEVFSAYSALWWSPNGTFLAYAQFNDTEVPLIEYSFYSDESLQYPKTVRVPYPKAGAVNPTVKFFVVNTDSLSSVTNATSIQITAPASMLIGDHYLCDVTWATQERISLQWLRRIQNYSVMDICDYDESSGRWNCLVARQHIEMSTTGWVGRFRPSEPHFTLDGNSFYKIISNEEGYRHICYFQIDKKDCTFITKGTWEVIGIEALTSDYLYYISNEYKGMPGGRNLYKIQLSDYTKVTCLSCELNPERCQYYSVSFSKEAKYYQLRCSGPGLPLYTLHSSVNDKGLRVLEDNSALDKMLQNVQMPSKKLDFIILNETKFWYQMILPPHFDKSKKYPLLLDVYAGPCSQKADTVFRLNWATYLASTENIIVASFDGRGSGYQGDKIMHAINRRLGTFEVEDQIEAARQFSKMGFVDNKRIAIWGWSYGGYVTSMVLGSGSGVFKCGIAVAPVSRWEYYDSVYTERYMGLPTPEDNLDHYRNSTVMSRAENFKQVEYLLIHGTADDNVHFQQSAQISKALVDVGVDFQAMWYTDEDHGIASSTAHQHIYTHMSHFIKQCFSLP
Summary of the method: (§1)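 Cells grown to confluence in DMEM with 4.5 g/L glucose (10% FCS for HCEC, 5% FCS for glioblastoma lines), then lysed in PBS with 0.1% Triton X-100. Inhibitor (methanol stock diluted in water) preincubated 5–10 min at room temperature in duplicate wells. Gly-Pro-AMC added at 10 μM final; fluorescence increase (ex/em 360/460 nm) read for 30 min at 37 °C.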

[2] = target: Dipeptidyl peptidase 4 (Homo sapiens) (UniProt P27487); assay: Inhibition DPP4 in human HCEC cell extracts using Gly-Pro-AMC substrate at 100 uM incubated for 30 mins by fluorimetric assay; summary of the method: as §1
[3] = target: Dipeptidyl peptidase 4 (Homo sapiens) (UniProt P27487); assay: Inhibition DPP4 in human LN18 cell extracts using Gly-Pro-AMC substrate at 100 uM incubated for 30 mins by fluorimetric assay; summary of the method: as §1
[4] = target: Dipeptidyl peptidase 4 (Homo sapiens) (UniProt P27487); assay: Inhibition DPP4 in human LNZ308 cell extracts using Gly-Pro-AMC substrate at 100 uM incubated for 30 mins by fluorimetric assay; summary of the method: as §1
[5] = target: Prolyl endopeptidase FAP (Homo sapiens) (UniProt Q12884); assay: Inhibition at human recombinant FAPalpha at 100 uM
Sequence of Prolyl endopeptidase FAP (Homo sapiens) (Q12884 whole entry): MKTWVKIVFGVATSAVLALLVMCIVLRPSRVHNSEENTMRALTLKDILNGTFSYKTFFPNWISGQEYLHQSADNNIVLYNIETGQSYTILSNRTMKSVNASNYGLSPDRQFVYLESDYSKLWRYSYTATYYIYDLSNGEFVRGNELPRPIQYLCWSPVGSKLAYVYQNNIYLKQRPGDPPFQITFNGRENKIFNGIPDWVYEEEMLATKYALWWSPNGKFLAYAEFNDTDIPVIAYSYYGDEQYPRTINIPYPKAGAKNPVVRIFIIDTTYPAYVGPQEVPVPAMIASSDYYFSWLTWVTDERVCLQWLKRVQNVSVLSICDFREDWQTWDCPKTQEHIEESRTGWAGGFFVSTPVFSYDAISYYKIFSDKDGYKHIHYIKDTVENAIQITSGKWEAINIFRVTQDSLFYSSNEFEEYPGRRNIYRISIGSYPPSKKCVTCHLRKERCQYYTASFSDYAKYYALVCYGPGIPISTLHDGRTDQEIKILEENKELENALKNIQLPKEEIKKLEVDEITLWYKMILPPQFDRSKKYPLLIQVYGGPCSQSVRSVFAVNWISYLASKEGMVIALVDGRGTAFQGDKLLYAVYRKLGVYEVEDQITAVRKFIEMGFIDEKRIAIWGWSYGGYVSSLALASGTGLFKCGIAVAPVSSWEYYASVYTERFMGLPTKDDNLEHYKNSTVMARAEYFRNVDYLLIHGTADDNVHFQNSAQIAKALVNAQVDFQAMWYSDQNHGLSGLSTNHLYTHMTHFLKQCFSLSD
Summary of the method: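 Recombinant human FAPα diluted in PBS with 1 mg/mL BSA. Setup as for cell extracts: inhibitor preincubated 5–10 min at room temperature, then Z-Gly-Pro-AMC at 10 μM final. AMC fluorescence (ex/em 360/460 nm) recorded for 30 min at 37 °C.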

[6] = target: T1, Prolyl endopeptidase (Homo sapiens) (UniProt P48147); assay: Inhibition of POP in intact human LN229 cells using Cbz-Gly-Pro-AMC substrate at 100 uM incubated for 30 mins by fluorimetric assay; type: cell-based
T1 sequence (whole entry): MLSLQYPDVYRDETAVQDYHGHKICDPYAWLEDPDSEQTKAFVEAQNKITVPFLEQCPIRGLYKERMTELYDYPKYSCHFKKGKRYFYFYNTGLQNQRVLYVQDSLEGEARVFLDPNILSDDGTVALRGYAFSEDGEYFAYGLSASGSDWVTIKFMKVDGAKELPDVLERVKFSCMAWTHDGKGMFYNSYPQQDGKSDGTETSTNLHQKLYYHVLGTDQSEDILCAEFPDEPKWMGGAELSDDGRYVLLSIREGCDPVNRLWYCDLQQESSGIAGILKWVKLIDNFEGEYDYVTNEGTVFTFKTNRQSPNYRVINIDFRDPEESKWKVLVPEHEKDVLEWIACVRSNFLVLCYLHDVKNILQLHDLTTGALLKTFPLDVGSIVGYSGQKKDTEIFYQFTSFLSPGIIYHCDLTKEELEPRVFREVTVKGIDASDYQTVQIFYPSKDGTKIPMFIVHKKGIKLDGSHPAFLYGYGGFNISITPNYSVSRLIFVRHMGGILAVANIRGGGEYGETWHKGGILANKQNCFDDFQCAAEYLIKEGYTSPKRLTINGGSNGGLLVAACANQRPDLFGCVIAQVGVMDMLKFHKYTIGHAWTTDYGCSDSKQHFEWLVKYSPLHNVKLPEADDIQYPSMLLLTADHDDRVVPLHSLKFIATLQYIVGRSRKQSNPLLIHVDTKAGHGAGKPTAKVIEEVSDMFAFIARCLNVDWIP
Summary of the method: (§2)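 Intact confluent monolayers kept in PBS pH 7.2–7.4 without detergent, in duplicate wells. Inhibitor added 5–10 min at room temperature before Z-Gly-Pro-AMC at 10 μM final. Fluorescence increase (ex/em 360/460 nm) followed for 30 min at 37 °C. IC50 obtained by plotting residual activity against inhibitor concentration.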

[7] = target: T1, Prolyl endopeptidase (Homo sapiens); assay: Inhibition of POP in intact human HCEC cells using Cbz-Gly-Pro-AMC substrate at 100 uM incubated for 30 mins by fluorimetric assay; type: cell-based; summary of the method: as §2
[8] = target: T1, Prolyl endopeptidase (Homo sapiens); assay: Inhibition of POP in human LN18 cell extracts using Cbz-Gly-Pro-AMC substrate at 100 uM incubated for 30 mins by fluorimetric assay
Summary of the method: (§3)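 Confluent monolayers (DMEM, 4.5 g/L glucose; 10% FCS for HCEC, 5% FCS for LN18/LN229/LNZ308) lysed in PBS containing 0.1% Triton X-100. Inhibitor preincubated 5–10 min at room temperature in duplicate wells. Z-Gly-Pro-AMC added at 10 μM final; fluorescence (ex/em 360/460 nm) recorded over 30 min at 37 °C. IC50 taken from residual activity plotted against decreasing inhibitor concentrations.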

[9] = target: T1, Prolyl endopeptidase (Homo sapiens); assay: Inhibition of POP in human LNZ308 cell extracts using Cbz-Gly-Pro-AMC substrate at 100 uM incubated for 30 mins by fluorimetric assay; summary of the method: as §3
[10] = target: T1, Prolyl endopeptidase (Homo sapiens); assay: Inhibition of POP in human HCEC cell extracts using Cbz-Gly-Pro-AMC substrate at 100 uM incubated for 30 mins by fluorimetric assay; summary of the method: as §3
[11] = target: T1, Prolyl endopeptidase (Homo sapiens); assay: Inhibition of POP in human LN229 cell extracts using Cbz-Gly-Pro-AMC substrate at 100 uM incubated for 30 mins by fluorimetric assay; summary of the method: as §3
[12] = target: T1, Prolyl endopeptidase (Homo sapiens); assay: Inhibition of POP in intact human LN18 cells using Cbz-Gly-Pro-AMC substrate at 100 uM incubated for 30 mins by fluorimetric assay; type: cell-based; summary of the method: as §2
[13] = target: T1, Prolyl endopeptidase (Homo sapiens); assay: Inhibition of POP in intact human LNZ308 cells using Cbz-Gly-Pro-AMC substrate at 100 uM incubated for 30 mins by fluorimetric assay; type: cell-based; summary of the method: as §2

Compound | inhibition [1] | inhibition [2] | inhibition [3] | inhibition [4] | inhibition [5] | inhibition [6] | inhibition [7] | inhibition [8] | inhibition [9] | inhibition [10] | inhibition [11] | inhibition [12] | inhibition [13]
N#C[C@@H]1CCCN1C(=O)c1cccc2c1C(=O)N(Cc1ccccc1)C2 | inactive | inactive | inactive | inactive | 28% |  |  |  |  |  |  |  | 
O=C(NCc1ccccc1)c1ccccc1C(=O)N1CCCCC1 | inactive | inactive | inactive | inactive |  | inactive | inactive | > 50% | > 50% | > 50% | > 50% | inactive | inactive
O=C(c1cccc2c1C(=O)N(Cc1ccccc1)C2)N1CCCC1 | inactive | inactive | inactive | inactive | 11% |  |  |  |  |  |  |  | 

Next, values leading:

inhibition [1] | inhibition [2] | inhibition [3] | inhibition [4] | inhibition [5] | inhibition [6] | inhibition [7] | inhibition [8] | inhibition [9] | inhibition [10] | inhibition [11] | inhibition [12] | inhibition [13] | Compound
inactive | inactive | inactive | inactive | 34% |  |  |  |  |  |  |  |  | N#C[C@@H]1CCCN1C(=O)c1ccccc1C(=O)NCc1ccccc1
inactive | inactive | inactive | inactive |  | > 50% | > 50% |  |  |  |  | > 50% | > 50% | O=C(NCc1ccccc1)c1ccccc1C(=O)N1CCCC1
